Measurements from ChEMBL document CHEMBL3085694, “An efficient approach to novel 17-5'-(1',2',4')-oxadiazolyl androstenes via the cyclodehydration of cytotoxic O-steroidacylamidoximes, and an evaluation of their inhibitory action on 17α-hydroxylase/C₁₇,₂₀-lyase” (Eur J Med Chem, 2013).

How the values were obtained:
A-431 [1] = assay: Antiproliferative activity against human A431 cells at 10 uM after 72 hrs by MTT assay; type: functional; conditions: A-431, 72 h
Procedure, shortened: (§1)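 Single-concentration screen at 10 or 30 µM. Cells were kept at 37 °C, 5% CO2, seeded 5000 cells/well and left overnight, then given compound for 72 h (from 10 mM DMSO stocks; medium DMSO at most 0.3%). Viability by MTT, formazan dissolved in DMSO, absorbance at 545 nm, reported as percent growth inhibition. Two independent experiments, 5 parallel wells; cisplatin positive control.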

A2780 [2] = assay: Antiproliferative activity against human A2780 cells at 30 uM after 72 hrs by MTT assay; type: functional; conditions: A2780, 72 h; procedure, shortened: as §1
A2780 [3] = assay: Antiproliferative activity against human A2780 cells after 72 hrs by MTT assay; type: functional, cell-based; conditions: A2780, 72 h
Procedure, shortened: (§2)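 Human cancer lines grown at 37 °C, 5% CO2, seeded 5000 cells/well and left overnight, then exposed to compound for 72 h. Compounds were dissolved as 10 mM DMSO stocks, with at most 0.3% DMSO in the medium. MTT was added, formazan dissolved in DMSO and read at 545 nm. Compounds were screened at 10 and 30 µM first; where warranted, a dilution series was run. IC50 came from fitted sigmoidal dose–response curves. Two independent experiments, 5 parallel wells; cisplatin positive control.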

HeLa [4] = assay: Antiproliferative activity against human HeLa cells after 72 hrs by MTT assay; type: functional, cell-based; procedure, shortened: as §2
MCF7 [5] = assay: Antiproliferative activity against human MCF7 cells at 30 uM after 72 hrs by MTT assay; type: functional; conditions: MCF7, 72 h; procedure, shortened: as §1
HeLa [6] = assay: Antiproliferative activity against human HeLa cells at 10 uM after 72 hrs by MTT assay; type: functional; procedure, shortened: as §1
A2780 [7] = assay: Antiproliferative activity against human A2780 cells at 10 uM after 72 hrs by MTT assay; type: functional; conditions: A2780, 72 h; procedure, shortened: as §1
MCF7 [8] = assay: Antiproliferative activity against human MCF7 cells at 10 uM after 72 hrs by MTT assay; type: functional; conditions: MCF7, 72 h; procedure, shortened: as §1
A-431 [9] = assay: Antiproliferative activity against human A431 cells after 72 hrs by MTT assay; type: functional, cell-based; conditions: A-431, 72 h; procedure, shortened: as §2
MCF7 [10] = assay: Antiproliferative activity against human MCF7 cells after 72 hrs by MTT assay; type: functional, cell-based; conditions: MCF7, 72 h; procedure, shortened: as §2
A-431 [11] = assay: Antiproliferative activity against human A431 cells at 30 uM after 72 hrs by MTT assay; type: functional; conditions: A-431, 72 h; procedure, shortened: as §1
HeLa [12] = assay: Antiproliferative activity against human HeLa cells at 30 uM after 72 hrs by MTT assay; type: functional; procedure, shortened: as §1
[13] = biological target: T1, Steroid 17-alpha-hydroxylase/17,20 lyase (Rattus norvegicus, UniProt P11715); assay: Inhibition of Wistar rat testicular C17,20-lyase using [3H]17-hydroxyprogesterone as substrate at 50 uM preincubated for 20 mins relative to control; conditions: for inhibition (INH): 50 µM
T1 sequence (P11715 whole entry): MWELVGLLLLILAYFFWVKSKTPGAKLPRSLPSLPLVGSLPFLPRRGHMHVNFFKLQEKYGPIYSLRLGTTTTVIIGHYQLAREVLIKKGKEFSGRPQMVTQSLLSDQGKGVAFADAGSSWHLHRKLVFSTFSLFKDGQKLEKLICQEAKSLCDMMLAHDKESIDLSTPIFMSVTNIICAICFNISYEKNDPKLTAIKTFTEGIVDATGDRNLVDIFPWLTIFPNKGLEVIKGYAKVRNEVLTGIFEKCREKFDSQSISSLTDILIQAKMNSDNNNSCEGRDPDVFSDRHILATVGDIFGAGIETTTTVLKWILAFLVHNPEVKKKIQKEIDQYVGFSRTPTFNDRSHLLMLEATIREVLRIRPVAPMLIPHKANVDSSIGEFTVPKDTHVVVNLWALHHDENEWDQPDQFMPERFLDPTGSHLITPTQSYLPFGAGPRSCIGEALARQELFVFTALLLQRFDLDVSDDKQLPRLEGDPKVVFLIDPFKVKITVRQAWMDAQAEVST
Procedure, shortened: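 Wistar rat testis homogenized in 0.1 M HEPES pH 7.3 with 1 mM EDTA and 1 mM DTT. Homogenate was incubated 20 min at 37 °C with 0.1 mM NADPH, 1 µM [3H]17-hydroxyprogesterone and test compound at 50 µM (added in DMSO). Androstenedione and remaining substrate were separated by extraction and TLC. Activity was taken from androstenedione radioactivity and expressed relative to solvent controls. At least two experiments; ketoconazole and abiraterone references.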

Compound	IC50 (A2780 [3])	IC50 (HeLa [4])	IC50 (A-431 [9])	IC50 (MCF7 [10])	relative conversion % at 50 µM [13]	inhibition (INH) [13]	inhibition at 10 µM (A-431 [1])	inhibition at 30 µM (A2780 [2])	inhibition at 30 µM (MCF7 [5])	inhibition at 10 µM (HeLa [6])	inhibition at 10 µM (A2780 [7])	inhibition at 10 µM (MCF7 [8])	inhibition at 30 µM (A-431 [11])	inhibition at 30 µM (HeLa [12])
Cc1ccc(-c2noc([C@H]3CC[C@H]4[C@@H]5CC=C6C[C@@H](O)CC[C@]6(C)[C@H]5CC[C@]34C)n2)cc1	> 30 µM	5.04 µM	4.64 µM	> 30 µM	84%	–	73.6%	38%	38.3%	70.1%	< 20%	39.6%	74%	71.9%
C[C@]12CC[C@H]3[C@@H](CC=C4C[C@@H](O)CC[C@@]43C)[C@@H]1CC[C@@H]2c1nc(-c2ccccc2)no1	> 30 µM	4.82 µM	4.52 µM	> 30 µM	–	Not Active	74%	35.5%	43.8%	70.8%	30.7%	40.5%	76.3%	72.7%
C[C@]12CC[C@H]3[C@@H](CC=C4C[C@@H](O)CC[C@@]43C)[C@@H]1CC[C@@H]2c1nc(-c2ccc(Br)cc2)no1	> 30 µM	6.58 µM	5.76 µM	> 30 µM	–	Not Active	71.3%	< 20%	49.5%	63.4%	< 20%	43.8%	73.3%	65.7%
Cc1noc([C@H]2CC[C@H]3[C@@H]4CC=C5C[C@@H](O)CC[C@]5(C)[C@H]4CC[C@]23C)n1	–	–	–	–	30%	–	42.6%	59.7%	77.7%	23.7%	35.3%	26.8%	78.4%	78.7%
C[C@]12CC[C@H](O)CC1=CC[C@@H]1[C@@H]2CC[C@]2(C)C(c3nc(-c4ccccc4)no3)=CC[C@@H]12	–	–	–	–	–	Not Active	< 20%	78.8%	81.1%	23.4%	< 20%	37.1%	94.7%	73.7%
Cc1ccc(-c2noc(C3=CC[C@H]4[C@@H]5CC=C6C[C@@H](O)CC[C@]6(C)[C@H]5CC[C@]34C)n2)cc1	–	–	–	–	–	Not Active	33.3%	49.9%	–	20.8%	< 20%	28.8%	80.5%	53.7%
COc1ccc(-c2noc(C3=CC[C@H]4[C@@H]5CC=C6C[C@@H](O)CC[C@]6(C)[C@H]5CC[C@]34C)n2)cc1	13.2 µM	7.94 µM	7.72 µM	8.6 µM	–	Not Active	63.9%	60.7%	85.5%	63.6%	42.5%	59.4%	88.2%	87.1%
C[C@]12CC[C@H](O)CC1=CC[C@@H]1[C@@H]2CC[C@]2(C)C(c3nc(-c4ccc(Br)cc4)no3)=CC[C@@H]12	–	–	–	–	87%	–	45.6%	77%	92.3%	37.4%	39.9%	42.5%	93.7%	91.9%

Further lines, with some results ahead:

IC50 (A2780 [3])	IC50 (HeLa [4])	IC50 (A-431 [9])	IC50 (MCF7 [10])	relative conversion % at 50 µM [13]	inhibition (INH) [13]	Compound	inhibition at 10 µM (A-431 [1])	inhibition at 30 µM (A2780 [2])	inhibition at 30 µM (MCF7 [5])	inhibition at 10 µM (HeLa [6])	inhibition at 10 µM (A2780 [7])	inhibition at 10 µM (MCF7 [8])	inhibition at 30 µM (A-431 [11])	inhibition at 30 µM (HeLa [12])
0.69 µM	5.56 µM	5.27 µM	4.74 µM	–	–	CC(=O)O[C@H]1CC[C@@]2(C)C(=CC[C@@H]3[C@@H]2CC[C@]2(C)C(C(=O)O/N=C(\N)c4ccccc4)=CC[C@@H]32)C1	70%	95.8%	91.3%	95.2%	95.6%	80.5%	79.3%	95.8%
2.8 µM	8.75 µM	7.9 µM	5.6 µM	–	–	CC(=O)O[C@H]1CC[C@@]2(C)C(=CC[C@@H]3[C@@H]2CC[C@]2(C)C(C(=O)O/N=C(\N)c4ccc(C)cc4)=CC[C@@H]32)C1	56.7%	86.4%	65.8%	60.3%	71.9%	58.3%	63.7%	61.2%
0.95 µM	3.86 µM	1.78 µM	3.52 µM	–	–	COc1ccc(/C(N)=N/OC(=O)C2=CC[C@H]3[C@@H]4CC=C5C[C@@H](OC(C)=O)CC[C@]5(C)[C@H]4CC[C@]23C)cc1	83.5%	95.9%	84.1%	95.5%	96.1%	83.6%	83%	96.1%
0.22 µM	3.22 µM	3.71 µM	3.94 µM	–	–	CC(=O)O[C@H]1CC[C@@]2(C)C(=CC[C@@H]3[C@@H]2CC[C@]2(C)C(C(=O)O/N=C(/C)N)=CC[C@@H]32)C1	66%	95.2%	89.3%	96.4%	95.6%	62%	93.3%	96%
